From ChEMBL document CHEMBL1131588, “A novel class of orally active non-peptide bradykinin B2 receptor antagonists. 2. Overcoming the species difference between guinea pig and man” (J Med Chem, 1998)

Columns and labels:
B2 bradykinin receptor [1] = target: T1, B2 bradykinin receptor (Cavia porcellus, UniProt O70526); assay: Concentration required to inhibit specific binding of [3H]BK at 0.06 nM to Bradykinin receptor B2 in guinea pig ileum membrane preparations by 50%.; assay type: cell membranes
T1 sequence (O70526 whole entry): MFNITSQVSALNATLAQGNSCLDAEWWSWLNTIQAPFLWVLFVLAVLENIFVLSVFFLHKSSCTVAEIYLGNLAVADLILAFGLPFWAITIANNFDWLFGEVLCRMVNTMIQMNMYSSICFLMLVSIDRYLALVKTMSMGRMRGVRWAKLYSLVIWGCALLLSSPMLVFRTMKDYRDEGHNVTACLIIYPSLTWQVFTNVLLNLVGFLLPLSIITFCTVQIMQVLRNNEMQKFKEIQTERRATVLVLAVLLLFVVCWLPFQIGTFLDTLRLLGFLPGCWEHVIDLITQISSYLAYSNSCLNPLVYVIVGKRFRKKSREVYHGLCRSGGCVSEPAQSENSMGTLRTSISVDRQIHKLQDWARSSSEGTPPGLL
Method in brief: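 Guinea pig ileal membranes (100000g pellet, pH 6.8 TES buffer with phenanthroline, bacitracin, DTT, captopril, 0.1% BSA), 0.2 mg protein/mL, incubated with 0.06 nM [3H]BK and compounds 60 min at room temperature; final DMSO below 3%. Filtration on glass fiber filters, scintillation counting; nonspecific binding with 1 µM BK. Three experiments in duplicate.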

B2 bradykinin receptor [2] = target: T2, B2 bradykinin receptor (Homo sapiens, UniProt P30411); assay: Concentration required to inhibit specific binding of [3H]BK at 1.2 nM to A-431 cells (human epidermoid carcinoma) which express Bradykinin receptor B2 by 50%.; assay type: cell-based
T2 sequence (P30411 whole entry): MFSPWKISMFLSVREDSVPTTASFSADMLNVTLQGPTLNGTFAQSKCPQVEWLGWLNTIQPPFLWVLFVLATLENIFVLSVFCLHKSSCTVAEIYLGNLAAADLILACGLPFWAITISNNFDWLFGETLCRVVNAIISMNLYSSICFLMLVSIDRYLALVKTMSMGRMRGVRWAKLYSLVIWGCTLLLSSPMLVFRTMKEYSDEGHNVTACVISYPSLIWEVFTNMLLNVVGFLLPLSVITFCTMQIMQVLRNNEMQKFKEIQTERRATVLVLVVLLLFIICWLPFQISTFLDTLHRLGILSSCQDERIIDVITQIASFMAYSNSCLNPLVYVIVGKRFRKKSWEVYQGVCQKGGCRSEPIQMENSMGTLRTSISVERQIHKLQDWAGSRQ

Cavia porcellus [3] = assay: Compound tested in vivo for inhibition of Bradykinin induced Bronchoconstriction in anaesthetized guinea pig.(P<0.01); % Inhibition at 1 mg/kg. p.o.; assay type: functional; settings: route oral
Method in brief: (§1)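 Male Hartley guinea pigs (470-750 g), fasted overnight, anesthetized with pentobarbital 30 mg/kg ip, cannulated (trachea, jugular vein, esophagus), ventilated 10 mL/kg at 60 breaths/min; alcuronium 0.5 mg/kg iv, propranolol 10 mg/kg sc. BK 5 µg/kg iv; peak rise in insufflation pressure (modified Konzett-Rössler).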

Cavia porcellus [4] = assay: Compound tested in vivo for inhibition of Bradykinin induced Bronchoconstriction in anaesthetized guinea pig.(P<0.001);% Inhibition at 3.2 mg/Kg p,o.; assay type: functional; method in brief: as §1
Cavia porcellus [5] = assay: Compound tested in vivo for inhibition of Bradykinin induced Bronchoconstriction in anaesthetized guinea pig.(P<0.001); % Inhibition at 3.2 mg/Kg p,o.; assay type: functional; method in brief: as §1
Cavia porcellus [6] = assay: Compound tested in vivo for inhibition of Bradykinin induced Bronchoconstriction in anaesthetized guinea pig.(P<0.01); % Inhibition at 1 mg/Kg p,o.; assay type: functional; method in brief: as §1
Cavia porcellus [7] = assay: Compound tested in vivo for inhibition of Bradykinin induced Bronchoconstriction in anaesthetized guinea pig.(P<0.001); % Inhibition at 1 mg/Kg p,o.; assay type: functional; method in brief: as §1
Cavia porcellus [8] = assay: Compound tested in vivo for inhibition of Bradykinin induced Bronchoconstriction in anaesthetized guinea pig.(P<0.05); % Inhibition at 1 mg/Kg p,o.; assay type: functional; method in brief: as §1
Cavia porcellus [9] = assay: Compound tested in vivo for inhibition of Bradykinin induced Bronchoconstriction in anaesthetized guinea pig.(P<0.01); % Inhibition at 3.2 mg/Kg p,o.; assay type: functional; method in brief: as §1
Cavia porcellus [10] = assay: Compound tested in vivo for inhibition of Bradykinin induced Bronchoconstriction in anaesthetized guinea pig.(P<0.01); % Inhibition at 3.2 mg/kg p.o.; assay type: functional; settings: route oral; method in brief: as §1
Cavia porcellus [11] = assay: Compound tested in vivo for inhibition of Bradykinin induced Bronchoconstriction in anaesthetized guinea pig.(P<0.05); % Inhibition at 3.2 mg/Kg p,o.; assay type: functional; settings: in the assay text read “0.32 mg/Kg” for “3.2 mg/Kg”; method in brief: as §1
Cavia porcellus [12] = assay: Compound tested in vivo for inhibition of Bradykinin induced Bronchoconstriction in anaesthetized guinea pig; % Inhibition at 1 mg/Kg p,o.; assay type: functional; method in brief: as §1
Cavia porcellus [13] = assay: Compound tested in vivo for inhibition of Bradykinin induced Bronchoconstriction in anaesthetized guinea pig; % Inhibition at 3.2 mg/Kg p,o.; assay type: functional; method in brief: as §1

Compound	IC50 (B2 bradykinin receptor [1])	IC50 (B2 bradykinin receptor [2])	Inhibition (Cavia porcellus [6])	other results
Cc1nc2c(OCc3c(Cl)ccc(N(C)C(=O)CNC(=O)COc4ccccc4)c3Cl)cccn2c1Br	4.2 nM	510 nM		
Cc1nc2c(OCc3c(Cl)ccc(N(C)C(=O)CNC(=O)Nc4cccc(C(=O)O)c4)c3Cl)cccn2c1Br	63 nM	5200 nM		
Cc1nc2c(OCc3c(Cl)ccc(N(C)C(=O)CNC(=O)CCCc4ccccc4)c3Cl)cccn2c1Br	8.9 nM	480 nM		
Cc1nc2c(OCc3c(Cl)ccc(N(C)C(=O)CNC(=O)CCc4ccccc4)c3Cl)cccn2c1Br	1.4 nM	350 nM		
COCC(=O)Nc1cccc(NC(=O)NCC(=O)N(C)c2ccc(Cl)c(COc3cccn4c(Br)c(C)nc34)c2Cl)c1	2.7 nM	75 nM		
Cc1nc2c(OCc3c(Cl)ccc(N(C)C(=O)CNC(=O)NC(=O)c4ccccc4)c3Cl)cccn2c1Br	340 nM	510 nM		
Cc1nc2c(OCc3c(Cl)ccc(N(C)C(=O)CNC(=O)Nc4cccc(N)c4)c3Cl)cccn2c1Br	15 nM	> 1000 nM		
CCCC(=O)NCC(=O)N(C)c1ccc(Cl)c(COc2cccn3c(Br)c(C)nc23)c1Cl		610 nM		inhibition in vivo at 1 mg/kg (Cavia porcellus [3]): 52.7%
Cc1nc2c(OCc3c(Cl)ccc(N(C)C(=O)CNC(=O)CN(C)C)c3Cl)cccn2c1Br		830 nM		Inhibition (Cavia porcellus [4]): 92.8%; inhibition in vivo at 1 mg/kg (Cavia porcellus [3]): 72.4%
CCNC(=O)NCC(=O)N(C)c1ccc(Cl)c(COc2cccn3c(Br)c(C)nc23)c1Cl		3000 nM		inhibition in vivo at 1 mg/kg (Cavia porcellus [3]): 57.2%; Inhibition (Cavia porcellus [5]): 78.1%
Cc1ccccc1NC(=O)NCC(=O)N(C)c1ccc(Cl)c(COc2cccn3c(Br)c(C)nc23)c1Cl	83 nM	150 nM		
CCCCCC(=O)NCC(=O)N(C)c1ccc(Cl)c(COc2cccn3c(Br)c(C)nc23)c1Cl	5.6 nM	240 nM		
CCOC(=O)c1cccc(NC(=O)NCC(=O)N(C)c2ccc(Cl)c(COc3cccn4c(Br)c(C)nc34)c2Cl)c1	2.2 nM	150 nM		
Cc1nc2c(OCc3c(Cl)ccc(N(C)C(=O)CNC(=O)/C=C/c4ccc(NS(C)(=O)=O)cc4)c3Cl)cccn2c1Br	3.9 nM	4.8 nM		
CC(=O)N(C)c1ccc(/C=C/C(=O)NCC(=O)N(C)c2ccc(Cl)c(COc3cccn4c(Br)c(C)nc34)c2Cl)cc1.Cl	1.1 nM	16 nM	84.3%	
CNC(=O)c1ccc(/C=C/C(=O)NCC(=O)N(C)c2ccc(Cl)c(COc3cccn4c(Br)c(C)nc34)c2Cl)cc1.Cl	0.5 nM	1.5 nM		Inhibition (Cavia porcellus [7]): 53.2%
Cc1nc2c(OCc3c(Cl)ccc(N(C)C(=O)CNC(=O)/C=C/c4ccc(C(=O)N(C)C)nc4)c3Cl)cccn2c1Br.Cl.Cl	0.44 nM	3.7 nM	92.4%	
Cc1nc2c(OCc3c(Cl)ccc(N(C)C(=O)CNC(=O)/C=C/c4ccc(N5CCCC5=O)cc4)c3Cl)cccn2c1Br.Cl	0.59 nM	4.1 nM	82%	
CC(=O)Nc1ccc(/C=C/C(=O)NCC(=O)N(C)c2ccc(Cl)c(COc3cccn4c(Br)c(C)nc34)c2Cl)cn1.Cl.Cl	0.38 nM	2.4 nM		Inhibition (Cavia porcellus [8]): 76.4%

Compound	IC50 (B2 bradykinin receptor [1])	IC50 (B2 bradykinin receptor [2])	Inhibition (Cavia porcellus [6])	other results
Cc1ccc(NC(=O)NCC(=O)N(C)c2ccc(Cl)c(COc3cccn4c(Br)c(C)nc34)c2Cl)cc1.Cl	12 nM	260 nM		Inhibition (Cavia porcellus [9]): 35%
COc1cccc(NC(=O)NCC(=O)N(C)c2ccc(Cl)c(COc3cccn4c(Br)c(C)nc34)c2Cl)c1.Cl	2.3 nM	200 nM	0%	
Cc1cccc(NC(=O)NCC(=O)N(C)c2ccc(Cl)c(COc3cccn4c(Br)c(C)nc34)c2Cl)c1	2.7 nM	140 nM		inhibition in vivo at 3.2 mg/kg (Cavia porcellus [10]): 27.4%
COCCNC(=O)c1cccc(NC(=O)NCC(=O)N(C)c2ccc(Cl)c(COc3cccn4c(Br)c(C)nc34)c2Cl)c1.Cl	0.79 nM	20 nM	16.1%	
Cc1nc2c(OCc3c(Cl)ccc(N(C)C(=O)CNC(=O)/C=C\c4ccccc4)c3Cl)cccn2c1Br	0.78 nM	120 nM		inhibition in vivo at 1 mg/kg (Cavia porcellus [3]): 0%
Cc1nc2c(OCc3c(Cl)ccc(N(C)C(=O)CNC(=O)/C=C/c4ccc(C(=O)N(C)C)cc4)c3Cl)cccn2c1Br.Cl	0.66 nM	1.4 nM	86.7%	Inhibition (Cavia porcellus [11]): 74.8%
CC(=O)c1cccc(NC(=O)NCC(=O)N(C)c2ccc(Cl)c(COc3cccn4c(Br)c(C)nc34)c2Cl)c1.Cl	0.79 nM	61 nM	24.9%	
CC(=O)Nc1ccc(/C=C/C(=O)NCC(=O)N(C)c2ccc(Cl)c(COc3cccn4c(Br)c(C)nc34)c2Cl)cc1.Cl	0.55 nM	1.6 nM		Inhibition (Cavia porcellus [12]): 20.7%
Cc1nc2c(OCc3c(Cl)ccc(N(C)C(=O)CNC(=O)Nc4cccc(C(=O)N(C)C)c4)c3Cl)cccn2c1Br.Cl	0.76 nM	20 nM	23.2%	
Cc1nc2c(OCc3c(Cl)ccc(N(C)C(=O)CNC(=O)Cc4ccccc4)c3Cl)cccn2c1Br.Cl	5.3 nM	670 nM		Inhibition (Cavia porcellus [13]): 19.8%
Cc1nc2c(OCc3c(Cl)ccc(N(C)C(=O)CNC(=O)NCc4ccccc4)c3Cl)cccn2c1Br.Cl	11 nM	570 nM		Inhibition (Cavia porcellus [13]): 24.1%
Cc1nc2c(OCc3c(Cl)ccc(N(C)C(=O)CNC(=O)Nc4cccc([N+](=O)[O-])c4)c3Cl)cccn2c1Br	4.2 nM	180 nM		inhibition in vivo at 1 mg/kg (Cavia porcellus [3]): 13.6%
CNC(=O)c1ccc(/C=C/C(=O)NCC(=O)N(C)c2ccc(Cl)c(COc3cccn4c(Br)c(C)nc34)c2Cl)cn1.Cl.Cl	0.36 nM	9.1 nM	89.4%	
CNC(=O)Nc1ccc(/C=C/C(=O)NCC(=O)N(C)c2ccc(Cl)c(COc3cccn4c(Br)c(C)nc34)c2Cl)cc1.Cl	0.89 nM	2.6 nM	18.8%	
Cc1nc2c(OCc3c(Cl)ccc(N(C)C(=O)CNC(=O)Nc4cccc(C#N)c4)c3Cl)cccn2c1Br.Cl	1.4 nM	190 nM	4.7%	
Cc1nc2c(OCc3c(Cl)ccc(N(C)C(=O)CNC(=O)Nc4cccc(Cl)c4)c3Cl)cccn2c1Br.Cl	3.8 nM	1900 nM	14.5%	
CC(=O)NCC(=O)N(C)c1ccc(Cl)c(COc2cccn3c(Br)c(C)nc23)c1Cl.Cl		4100 nM		inhibition in vivo at 1 mg/kg (Cavia porcellus [3]): 62.3%; Inhibition (Cavia porcellus [5]): 94.2%
Cc1nc2c(OCc3c(Cl)ccc(N(C)C(=O)CNC(=O)Nc4ccccc4)c3Cl)cccn2c1Br	1.4 nM	150 nM		
NC(N)=NCCC[C@@H](N)C(=O)N[C@@H](CCCN=C(N)N)C(=O)N1CCC[C@H]1C(=O)N1C[C@H](O)C[C@H]1C(=O)NCC(=O)N[C@@H](Cc1cccs1)C(=O)N[C@@H](CO)C(=O)N1Cc2ccccc2C[C@@H]1C(=O)N1[C@H](C(=O)N[C@@H](CCCN=C(N)N)C(=O)O)C[C@@H]2CCCC[C@@H]21 [ICATIBANT]	0.09 nM			
